Experimental data: ChEMBL document CHEMBL4699493, “Development of Bis-cyclic Imidazolidine-4-one Derivatives as Potent Antibacterial Agents” (J Med Chem, 2020)
Converted amounts (≈) assume the structure as drawn.

Assays:
Staphylococcus aureus [1] = test: Antibacterial activity against methicillin-resistant Staphylococcus aureus ATCC 33591; assay type: functional
In short: (§1)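 Broth microdilution in TSB. Strains were grown 16 h, subcultured 6 h to log phase, then diluted to 10^6 CFU/mL by OD600. Compound came from a 5 mg/mL DMSO stock diluted in TSB and serially diluted, top final concentration 25 μg/mL. MIC was the lowest concentration giving complete growth inhibition. Done ≥3 times in duplicate.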

[2] = test system: Staphylococcus epidermidis; test: Antibacterial activity against methicillin-resistant Staphylococcus epidermidis RP62A; assay type: functional; in short: as §1
Escherichia coli = test: Antibacterial activity against Escherichia coli ATCC 25922; assay type: functional
In short: (§2)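 Broth microdilution in TSB. Stocks at 5 mg/mL in DMSO diluted with TSB to 100 μg/mL, then serially diluted; highest test concentration 25 μg/mL. Bacteria grown 16 h, subcultured 6 h to log phase, adjusted to 10^6 CFU/mL by OD600. MIC = lowest concentration giving complete growth inhibition. At least three repeats, each in duplicate.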

Klebsiella pneumoniae = test: Antibacterial activity against Klebsiella pneumoniae ATCC 13383; assay type: functional; in short: as §2
[3] = Hemolytic activity against mouse RBC measured after 1 hr by microplate reader analysis; assay type: ADME, cell-based, Erythrocyte; conditions: mouse red blood cells (erythrocytes)
In short: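 Mouse red blood cells collected by centrifugation (500–700g, 10 min), washed three times in PBS, and diluted 20-fold in PBS. Mixed with 2-fold serial dilutions of compound (starting at 1 mg/mL in PBS) and incubated 1 h at 37 °C. After centrifugation, supernatant absorbance read at 540 nm. % hemolysis calculated relative to PBS (0%) and 2% Triton (100%). At least three repeats in duplicate.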

[4] = Selectivity ratio of HC50 for hemolytic activity against mouse RBC to MIC for methicillin-resistant Staphylococcus aureus; assay type: toxicity; conditions: mouse red blood cells (erythrocytes)
In short: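 Mouse RBCs were washed three times in PBS and diluted in 20 volumes of PBS. They were mixed with compound 2-fold serially diluted from 1 mg/mL in PBS, incubated 1 h at 37 °C, then centrifuged; supernatant read at A540. % hemolysis was calculated against PBS (0%) and 2% Triton (100%). Done ≥3 times in duplicate. HC50 was divided by the MRSA MIC.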

Staphylococcus aureus [5] = test: Antibacterial activity against methicillin-resistant Staphylococcus aureus ATCC 33591 assessed as ratio of MIC after and before 13 serial passages; assay type: functional
In short: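 Serial-passage resistance test. A first MIC was run by TSB broth microdilution. Bacteria from the well after the last clear well were resuspended to about 10^6 CFU/mL for the next MIC. This was repeated for 13 passages.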

| Compound | MIC (Staphylococcus aureus [1]) | MIC [2] | MIC (Escherichia coli) | MIC (Klebsiella pneumoniae) | HC50 at 1 h [3] | selectivity ratio [4] | Ratio (Staphylococcus aureus [5]) |
| --- | --- | --- | --- | --- | --- | --- | --- |
| N=C(N)NCCCC[C@@H](CN1CC(=O)N(c2ccc(N3CN(C[C@H](CCCCNC(=N)N)NC(=O)CC45C[C@H]6C[C@@H](C4)C[C@@H](C5)C6)CC3=O)cc2)C1)NC(=O)CC12C[C@H]3C[C@@H](C1)C[C@@H](C2)C3 | 1 µg/mL (≈ 1.1 µM) | 2 µg/mL (≈ 2.19 µM) | > 25 µg/mL | > 25 µg/mL | 250 µg/mL | 250 | – |
| CCCCCCCC(=O)N[C@@H](CCCCN)CN1CC(=O)N(c2ccc(N3CN(C[C@H](CCCCN)NC(=O)CCCCCCC)CC3=O)cc2)C1 | > 25 µg/mL | > 25 µg/mL | > 25 µg/mL | > 25 µg/mL | > 250 µg/mL | – | – |
| CCCCCCCCCCCCCC(=O)N[C@@H](CCCCN)CN1CC(=O)N(c2ccc(N3CN(C[C@H](CCCCN)NC(=O)CCCCCCCCCCCCC)CC3=O)cc2)C1 | > 25 µg/mL | > 25 µg/mL | > 25 µg/mL | > 25 µg/mL | > 250 µg/mL | – | – |
| CCn1cc(C(=O)O)c(=O)c2cc(F)c(N3CCNCC3)cc21 [NORFLOXACIN] | – | – | – | – | – | – | > 22 |
| CCCCCCCCCCCCCCCC(=O)N[C@@H](CCCCN)CN1CC(=O)N(c2ccc(N3CN(C[C@H](CCCCN)NC(=O)CCCCCCCCCCCCCCC)CC3=O)cc2)C1 | > 25 µg/mL | > 25 µg/mL | > 25 µg/mL | > 25 µg/mL | > 250 µg/mL | – | – |
| CCCCCCCCCC(=O)N[C@@H](CCCCN)CNCC(=O)Nc1ccc(NC(=O)CNC[C@H](CCCCN)NC(=O)CCCCCCCCC)cc1 | 2 µg/mL (≈ 2.63 µM) | 2 µg/mL (≈ 2.63 µM) | > 25 µg/mL | > 25 µg/mL | > 250 µg/mL | > 125 | – |
| CCCCCCCCCCCC(=O)N[C@@H](CCCCN)CN1CC(=O)N(c2ccc(N3CN(C[C@H](CCCCN)NC(=O)CCCCCCCCCCC)CC3=O)cc2)C1 | 1 µg/mL (≈ 1.19 µM) | 2 µg/mL (≈ 2.38 µM) | > 25 µg/mL | > 25 µg/mL | > 250 µg/mL | > 250 | – |
| CCCCCC(=O)N[C@@H](CCCCN)CN1CC(=O)N(c2ccc(N3CN(C[C@H](CCCCN)NC(=O)CCCCC)CC3=O)cc2)C1 | > 25 µg/mL | > 25 µg/mL | > 25 µg/mL | > 25 µg/mL | > 250 µg/mL | – | – |
| NCCCC(=O)N[C@@H](Cc1ccccc1)CN1CC(=O)N(c2ccc(N3CN(C[C@H](Cc4ccccc4)NC(=O)CCCN)CC3=O)cc2)C1 | > 25 µg/mL | > 25 µg/mL | > 25 µg/mL | > 25 µg/mL | > 250 µg/mL | – | – |
| CCCCCCCCCC(=O)N[C@@H](Cc1ccccc1)CN1CC(=O)N(c2ccc(N3CN(C[C@H](Cc4ccccc4)NC(=O)CCCCCCCCC)CC3=O)cc2)C1 | > 25 µg/mL | > 25 µg/mL | > 25 µg/mL | > 25 µg/mL | > 250 µg/mL | – | – |
| CCCCCCCCCC(=O)N[C@@H](CCCCNC(=N)N)CN1CC(=O)N(c2ccc(N3CN(C[C@H](CCCCNC(=N)N)NC(=O)CCCCCCCCC)CC3=O)cc2)C1 | 1 µg/mL (≈ 1.15 µM) | 5 µg/mL (≈ 5.77 µM) | > 25 µg/mL | 5 µg/mL (≈ 5.77 µM) | 125 µg/mL | 125 | – |
| NCCCC[C@@H](CN1CC(=O)N(c2ccc(N3CN(C[C@H](CCCCN)NC(=O)CC45C[C@H]6C[C@@H](C4)C[C@@H](C5)C6)CC3=O)cc2)C1)NC(=O)CC12C[C@H]3C[C@@H](C1)C[C@@H](C2)C3 | > 25 µg/mL | > 25 µg/mL | > 25 µg/mL | > 25 µg/mL | > 250 µg/mL | – | – |
| O=C(O)c1cn(C2CC2)c2cc(N3CCNCC3)c(F)cc2c1=O [CIPROFLOXACIN] | 0.15 µg/mL (≈ 0.453 µM) | 0.15 µg/mL (≈ 0.453 µM) | 0.07 µg/mL (≈ 0.211 µM) | 0.3 µg/mL (≈ 0.905 µM) | – | – | – |
| NCCCC[C@@H](CN1CC(=O)N(c2ccc(N3CN(C[C@H](CCCCN)NC(=O)Cc4ccc5ccccc5c4)CC3=O)cc2)C1)NC(=O)Cc1ccc2ccccc2c1 | > 25 µg/mL | > 25 µg/mL | > 25 µg/mL | > 25 µg/mL | > 250 µg/mL | – | – |
